{"data": "Measurements pooled from the literature", "read-out": "cell growth or viability", "note": "Compare with care: the assays were run in different laboratories."}
{"SMILES": "Nc1ncc(-c2cnn(C3CCNCC3)c2)cc1-c1nnc(CC2CC2)o1", "cell line": "MOLM-13", "method": "trypan blue", "time": "72 h", "IC50": "0.184 µM"}
{"SMILES": "CC1=C(O)C(=O)C=C2C1=CC=C1[C@@]2(C)CC[C@@]2(C)[C@@H]3C[C@](C)(C(=O)OCCCCCCO)CC[C@]3(C)CC[C@]12C", "cell line": "Bel-7402", "method": "MTT", "time": "48 h", "IC50": "1.22 µM"}
{"SMILES": "Cn1cc(C(c2cccc(/C=C/C(=O)O)c2)c2cn(C)c3ccccc23)c2ccccc21", "cell line": "KG-1", "time": "48 h", "IC50": "> 20 µM"}
{"SMILES": "COc1cc(Nc2nccc(-c3cnn4nc(OC)ccc34)n2)cc(C(F)(F)F)c1", "cell line": "KG-1", "method": "ATP luminescence", "IC50": "0.86 µM"}
{"SMILES": "CC1=C(O)C(=O)C=C2C1=CC=C1[C@@]2(C)CC[C@@]2(C)[C@@H]3C[C@](C)(C(=O)OCCCOc4ccccc4)CC[C@]3(C)CC[C@]12C", "cell line": "Bel-7402", "method": "MTT", "time": "48 h", "IC50": "1.33 µM"}
{"SMILES": "CC(C)C[C@H](NC(=O)[C@H](Cc1ccccc1)NC(=O)c1cnccn1)B(O)O", "cell line": "KG-1", "method": "ATP luminescence", "IC50": "0.0048 µM"}
{"SMILES": "Cc1cccc2c(C(c3ccc(/C=C/C(=O)O)s3)c3c[nH]c4c(C)cccc34)c[nH]c12", "cell line": "KG-1", "time": "48 h", "IC50": "> 5 µM"}
{"SMILES": "CCn1c2ccccc2c2cc(C3CC(c4cc5ccccc5oc4=O)=NN3c3cccc(Cl)c3)ccc21 (stereo not drawn)", "cell line": "NRK-52E", "method": "MTT", "time": "24 h", "IC50": "41 µM"}
{"SMILES": "CC1=C(O)C(=O)C=C2C1=CC=C1[C@@]2(C)CC[C@@]2(C)[C@@H]3C[C@](C)(C(=O)OCCCN4C(=O)C5C=CC=CC5C4=O)CC[C@]3(C)CC[C@]12C (stereo partly drawn)", "cell line": "Bel-7402", "method": "MTT", "time": "48 h", "IC50": "0.83 µM"}
{"SMILES": "Cc1ccc2c(c1)c(C(c1ccc(/C=C/C(=O)O)s1)c1cn(C(C)C)c3ccc(C)cc13)cn2C(C)C", "cell line": "KG-1", "time": "48 h", "IC50": "> 5 µM"}
{"SMILES": "CC(C)[C@H](N)C(=O)N1CCC[C@H]1B(O)O", "cell line": "KG-1", "method": "ATP luminescence", "time": "48 h", "IC50": "0.12 µM"}
{"SMILES": "CCn1c2ccccc2c2cc(C3CC(c4cc5ccccc5oc4=O)=NN3C(C)=O)ccc21 (stereo not drawn)", "cell line": "NRK-52E", "method": "MTT", "time": "24 h", "IC50": "116 µM"}
{"SMILES": "CCCON(Cc1ccc(C(=O)NO)cc1)C(=O)Nc1ccc(N(C)C)cc1", "cell line": "MOLM-13", "method": "ATP luminescence", "time": "72 h", "IC50": "7.19 µM"}
{"SMILES": "Oc1ccc(C(c2c[nH]c3ccccc23)c2c[nH]c3ccccc23)cc1", "cell line": "KG-1", "time": "48 h", "IC50": "> 20 µM"}
{"SMILES": "Cc1cc(Nc2ncc(Cl)c(Nc3ccccc3S(=O)(=O)C(C)C)n2)c(OC(C)C)cc1C1CCNCC1", "cell line": "Rh18", "time": "72 h", "IC50": "2.34 µM"}
{"SMILES": "Cn1cc(C(c2ccc(C(=O)O)cc2)c2cn(C)c3ccccc23)c2ccccc21", "cell line": "KG-1", "time": "48 h", "IC50": "> 20 µM"}
{"SMILES": "CCn1c2ccccc2c2cc(C3CC(c4cc5ccccc5oc4=O)=NN3c3ccc(C)cc3)ccc21 (stereo not drawn)", "cell line": "NRK-52E", "method": "MTT", "time": "24 h", "IC50": "83.2 µM"}
{"SMILES": "CC1=C(O)C(=O)C=C2C1=CC=C1[C@@]2(C)CC[C@@]2(C)[C@@H]3C[C@](C)(C(=O)OCCO)CC[C@]3(C)CC[C@]12C", "cell line": "Bel-7402", "method": "MTT", "time": "48 h", "IC50": "0.68 µM"}
{"SMILES": "CCn1c2ccccc2c2cc(/C=C/C(=O)c3cc4ccccc4oc3=O)ccc21", "cell line": "NRK-52E", "method": "MTT", "time": "24 h", "IC50": "94.6 µM"}
{"SMILES": "CC1=C(O)C(=O)C=C2C1=CC=C1[C@@]2(C)CC[C@@]2(C)[C@@H]3C[C@](C)(C(=O)OCCCBr)CC[C@]3(C)CC[C@]12C", "cell line": "Bel-7402", "method": "MTT", "time": "48 h", "IC50": "0.72 µM"}
{"SMILES": "C[C@@H](Oc1cc(-c2cnn(C3CCNCC3)c2)cnc1N)c1c(Cl)ccc(F)c1Cl", "cell line": "Rh18", "time": "72 h", "IC50": "0.55 µM"}
{"SMILES": "CCn1c2ccccc2c2cc(C3CC(c4cc5cccc(OC)c5oc4=O)=NN3c3ccccc3)ccc21 (stereo not drawn)", "cell line": "NRK-52E", "method": "MTT", "time": "24 h", "IC50": "70.4 µM"}
{"SMILES": "CC(=O)O[C@H]1C(=O)[C@@]2(C)[C@H]([C@H](OC(=O)c3ccccc3)[C@]3(O)C[C@H](OC(=O)[C@H](O)[C@@H](NC(=O)c4ccccc4)c4ccccc4)C(C)=C1C3(C)C)[C@]1(OC(C)=O)CO[C@@H]1C[C@@H]2O", "cell line": "CT26", "IC50": "2 µg/mL"}
{"SMILES": "Cc1ccc2[nH]cc(C(c3ccc(/C=C/C(=O)O)s3)c3c[nH]c4ccc(C)cc34)c2c1", "cell line": "KG-1", "time": "48 h", "IC50": "> 5 µM"}
{"SMILES": "CCn1c2ccccc2c2cc(C3CC(c4cc5c(ccc6ccccc65)oc4=O)=NN3c3ccc(C)cc3)ccc21 (stereo not drawn)", "cell line": "NRK-52E", "method": "MTT", "time": "24 h", "IC50": "79.9 µM"}
{"SMILES": "COc1cc2c(Oc3ccc(NC(=O)C4(C(=O)Nc5ccc(F)cc5)CC4)cc3F)ccnc2cc1OCCCN1CCOCC1", "cell line": "Rh18", "time": "72 h", "IC50": "0.31 µM"}
{"SMILES": "CCn1c2ccccc2c2cc(C3CC(c4cc5c(ccc6ccccc65)oc4=O)=NN3C(N)=O)ccc21 (stereo not drawn)", "cell line": "NRK-52E", "method": "MTT", "time": "24 h", "IC50": "59.1 µM"}
{"SMILES": "CC1=C(O)C(=O)C=C2C1=CC=C1[C@@]2(C)CC[C@@]2(C)[C@@H]3C[C@](C)(C(=O)OCCCO)CC[C@]3(C)CC[C@]12C", "cell line": "Bel-7402", "method": "MTT", "time": "48 h", "IC50": "0.58 µM"}
{"SMILES": "CCn1c2ccccc2c2cc(C3CC(c4cc5cccc(OC)c5oc4=O)=NN3c3ccc(C)cc3)ccc21 (stereo not drawn)", "cell line": "NRK-52E", "method": "MTT", "time": "24 h", "IC50": "52 µM"}
{"SMILES": "COCCCOC(=O)[C@]1(C)CC[C@]2(C)CC[C@]3(C)C4=CC=C5C(=CC(=O)C(O)=C5C)[C@]4(C)CC[C@@]3(C)[C@@H]2C1", "cell line": "Bel-7402", "method": "MTT", "time": "48 h", "IC50": "0.81 µM"}
